Test results: ChEMBL document CHEMBL3098013, “Novel pyrazole integrated 1,3,4-oxadiazoles: synthesis, characterization and antimicrobial evaluation” (2014)
≈ marks a conversion by molar mass, not a printed value.

What was measured:
Assay type in all cases: functional
Fusarium verticillioides [1] = assay: Antimicrobial activity against Fusarium moniliforme MTCC 156 after 48 hrs by microdilution method; conditions: MTCC 156, 48 h
Procedure, shortened: (§1)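 The minimal inhibitory concentration was determined by dilution, alongside minimal bactericidal concentration for bacterial strains and minimal fungicidal concentration for fungal strains. Tests were run in six replicates, and the value is the mean of at least three determinations.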

Fusarium oxysporum [2] = assay: Antimicrobial activity against Fusarium oxysporum MTCC 284 after 48 hrs by microdilution method; conditions: MTCC 284, 48 h; procedure, shortened: as §1
Aspergillus niger [3] = assay: Antimicrobial activity against Aspergillus niger MTCC 281 after 48 hrs by microdilution method; conditions: MTCC 281, 48 h; procedure, shortened: as §1
Aspergillus flavus [4] = assay: Antimicrobial activity against Aspergillus flavus MTCC 873 after 48 hrs by microdilution method; conditions: MTCC 873, 48 h; procedure, shortened: as §1
Klebsiella pneumoniae [5] = assay: Antimicrobial activity against Klebsiella pneumoniae MTCC 3384 after 24 hrs by microdilution method; conditions: MTCC 3384, 24 h; procedure, shortened: as §1
Escherichia coli [6] = assay: Antimicrobial activity against Escherichia coli MTCC 724 after 24 hrs by microdilution method; conditions: MTCC 724, 24 h; procedure, shortened: as §1
Staphylococcus aureus [7] = assay: Antimicrobial activity against Staphylococcus aureus MTCC 96 after 24 hrs by microdilution method; conditions: MTCC 96, 24 h; procedure, shortened: as §1
Bacillus cereus [8] = assay: Antimicrobial activity against Bacillus cereus MTCC 8372 after 24 hrs by microdilution method; conditions: MTCC 8372, 24 h; procedure, shortened: as §1
Fusarium verticillioides [9] = assay: Antimicrobial activity against Fusarium moniliforme MTCC 156 at 100 ug/ml after 48 hrs by disc diffusion method; conditions: MTCC 156, 48 h, read-out: DIZ
Procedure, shortened: (§2)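 Agar diffusion read-out is the diameter of the inhibition zone in mm. Each test was run in six replicates and reported as mean ± standard deviation, taken from at least three determinations.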

Fusarium verticillioides [10] = assay: Antimicrobial activity against Fusarium moniliforme MTCC 156 at 50 ug/ml after 48 hrs by disc diffusion method; conditions: MTCC 156, 48 h, read-out: DIZ; procedure, shortened: as §2
Fusarium oxysporum [11] = assay: Antimicrobial activity against Fusarium oxysporum MTCC 284 at 100 ug/ml after 48 hrs by disc diffusion method; conditions: MTCC 284, 48 h, read-out: DIZ; procedure, shortened: as §2
Fusarium oxysporum [12] = assay: Antimicrobial activity against Fusarium oxysporum MTCC 284 at 50 ug/ml after 48 hrs by disc diffusion method; conditions: MTCC 284, 48 h, read-out: DIZ; procedure, shortened: as §2
Aspergillus niger [13] = assay: Antimicrobial activity against Aspergillus niger MTCC 281 at 100 ug/ml after 48 hrs by disc diffusion method; conditions: MTCC 281, 48 h, read-out: DIZ; procedure, shortened: as §2
Aspergillus niger [14] = assay: Antimicrobial activity against Aspergillus niger MTCC 281 at 50 ug/ml after 48 hrs by disc diffusion method; conditions: MTCC 281, 48 h, read-out: DIZ; procedure, shortened: as §2
Aspergillus flavus [15] = assay: Antimicrobial activity against Aspergillus flavus MTCC 873 at 100 ug/ml after 48 hrs by disc diffusion method; conditions: MTCC 873, 48 h, read-out: DIZ; procedure, shortened: as §2
Aspergillus flavus [16] = assay: Antimicrobial activity against Aspergillus flavus MTCC 873 at 50 ug/ml after 48 hrs by disc diffusion method; conditions: MTCC 873, 48 h, read-out: DIZ; procedure, shortened: as §2
Klebsiella pneumoniae [17] = assay: Antimicrobial activity against Klebsiella pneumoniae MTCC 3384 at 100 ug/ml after 24 hrs by disc diffusion method; conditions: MTCC 3384, 24 h, read-out: DIZ; procedure, shortened: as §2
Escherichia coli [18] = assay: Antimicrobial activity against Escherichia coli MTCC 724 at 100 ug/ml after 24 hrs by disc diffusion method; conditions: MTCC 724, 24 h, read-out: DIZ; procedure, shortened: as §2
Klebsiella pneumoniae [19] = assay: Antimicrobial activity against Klebsiella pneumoniae MTCC 3384 at 50 ug/ml after 24 hrs by disc diffusion method; conditions: MTCC 3384, 24 h, read-out: DIZ; procedure, shortened: as §2
Escherichia coli [20] = assay: Antimicrobial activity against Escherichia coli MTCC 724 at 50 ug/ml after 24 hrs by disc diffusion method; conditions: MTCC 724, 24 h, read-out: DIZ; procedure, shortened: as §2
Staphylococcus aureus [21] = assay: Antimicrobial activity against Staphylococcus aureus MTCC 96 at 100 ug/ml after 24 hrs by disc diffusion method; conditions: MTCC 96, 24 h, read-out: DIZ; procedure, shortened: as §2
Staphylococcus aureus [22] = assay: Antimicrobial activity against Staphylococcus aureus MTCC 96 at 50 ug/ml after 24 hrs by disc diffusion method; conditions: MTCC 96, 24 h, read-out: DIZ; procedure, shortened: as §2
Bacillus cereus [23] = assay: Antimicrobial activity against Bacillus cereus MTCC 8372 at 100 ug/ml after 24 hrs by disc diffusion method; conditions: MTCC 8372, 24 h, read-out: DIZ; procedure, shortened: as §2
Bacillus cereus [24] = assay: Antimicrobial activity against Bacillus cereus MTCC 8372 at 50 ug/ml after 24 hrs by disc diffusion method; conditions: MTCC 8372, 24 h, read-out: DIZ; procedure, shortened: as §2

COc1ccc(-c2nn(-c3ccccc3)c(C)c2-c2nnc(-c3ccccc3)o2)cc1OC
MFC (Fusarium verticillioides [1]): 290 µg/mL (≈ 661 µM)
MIC (Fusarium verticillioides [1]): 55 µg/mL (≈ 125 µM)
MFC (Fusarium oxysporum [2]): 220 µg/mL (≈ 502 µM)
MIC (Fusarium oxysporum [2]): 25 µg/mL (≈ 57 µM)
MFC (Aspergillus niger [3]): 275 µg/mL (≈ 627 µM)
MIC (Aspergillus niger [3]): 40 µg/mL (≈ 91.2 µM)
MFC (Aspergillus flavus [4]): 275 µg/mL (≈ 627 µM)
MIC (Aspergillus flavus [4]): 45 µg/mL (≈ 103 µM)
MBC (Klebsiella pneumoniae [5]): 250 µg/mL (≈ 570 µM)
MIC (Klebsiella pneumoniae [5]): 35 µg/mL (≈ 79.8 µM)
MBC (Escherichia coli [6]): 220 µg/mL (≈ 502 µM)
MIC (Escherichia coli [6]): 35 µg/mL (≈ 79.8 µM)
MBC (Staphylococcus aureus [7]): 235 µg/mL (≈ 536 µM)
MIC (Staphylococcus aureus [7]): 40 µg/mL (≈ 91.2 µM)
MBC (Bacillus cereus [8]): 230 µg/mL (≈ 525 µM)
MIC (Bacillus cereus [8]): 35 µg/mL (≈ 79.8 µM)
zone of inhibition at 100 µg/mL (Fusarium verticillioides [9]): 8 mm
zone of inhibition at 50 µg/mL (Fusarium verticillioides [10]): 6 mm
zone of inhibition at 100 µg/mL (Fusarium oxysporum [11]): 24 mm
zone of inhibition at 50 µg/mL (Fusarium oxysporum [12]): 15 mm
zone of inhibition at 100 µg/mL (Aspergillus niger [13]): 11 mm
zone of inhibition at 50 µg/mL (Aspergillus niger [14]): 3 mm
zone of inhibition at 100 µg/mL (Aspergillus flavus [15]): 8 mm
zone of inhibition at 50 µg/mL (Aspergillus flavus [16]): 5 mm
zone of inhibition at 100 µg/mL (Klebsiella pneumoniae [17]): 9 mm
zone of inhibition at 100 µg/mL (Escherichia coli [18]): 20 mm
zone of inhibition at 50 µg/mL (Klebsiella pneumoniae [19]): 6 mm
zone of inhibition at 50 µg/mL (Escherichia coli [20]): 14 mm
zone of inhibition at 100 µg/mL (Staphylococcus aureus [21]): 13 mm
zone of inhibition at 50 µg/mL (Staphylococcus aureus [22]): 6 mm
zone of inhibition at 100 µg/mL (Bacillus cereus [23]): 16 mm
zone of inhibition at 50 µg/mL (Bacillus cereus [24]): 8 mm

COc1ccc(-c2nnc(-c3c(-c4ccccc4)nn(-c4ccccc4)c3C)o2)cc1
MFC (Fusarium verticillioides [1]): 290 µg/mL (≈ 710 µM)
MIC (Fusarium verticillioides [1]): 50 µg/mL (≈ 122 µM)
MFC (Fusarium oxysporum [2]): 280 µg/mL (≈ 685 µM)
MIC (Fusarium oxysporum [2]): 50 µg/mL (≈ 122 µM)
MFC (Aspergillus niger [3]): 275 µg/mL (≈ 673 µM)
MIC (Aspergillus niger [3]): 45 µg/mL (≈ 110 µM)
MFC (Aspergillus flavus [4]): 270 µg/mL (≈ 661 µM)
MIC (Aspergillus flavus [4]): 45 µg/mL (≈ 110 µM)
MBC (Klebsiella pneumoniae [5]): 240 µg/mL (≈ 588 µM)
MIC (Klebsiella pneumoniae [5]): 45 µg/mL (≈ 110 µM)
MBC (Escherichia coli [6]): 235 µg/mL (≈ 575 µM)
MIC (Escherichia coli [6]): 45 µg/mL (≈ 110 µM)
MBC (Staphylococcus aureus [7]): 225 µg/mL (≈ 551 µM)
MIC (Staphylococcus aureus [7]): 35 µg/mL (≈ 85.7 µM)
MBC (Bacillus cereus [8]): 220 µg/mL (≈ 539 µM)
MIC (Bacillus cereus [8]): 35 µg/mL (≈ 85.7 µM)
zone of inhibition at 100 µg/mL (Fusarium verticillioides [9]): 11 mm
zone of inhibition at 50 µg/mL (Fusarium verticillioides [10]): 9 mm
zone of inhibition at 100 µg/mL (Fusarium oxysporum [11]): 12 mm
zone of inhibition at 50 µg/mL (Fusarium oxysporum [12]): 8 mm
zone of inhibition at 100 µg/mL (Aspergillus niger [13]): 12 mm
zone of inhibition at 50 µg/mL (Aspergillus niger [14]): 6 mm
zone of inhibition at 100 µg/mL (Aspergillus flavus [15]): 14 mm
zone of inhibition at 50 µg/mL (Aspergillus flavus [16]): 8 mm
zone of inhibition at 100 µg/mL (Klebsiella pneumoniae [17]): 11 mm
zone of inhibition at 100 µg/mL (Escherichia coli [18]): 12 mm
zone of inhibition at 50 µg/mL (Klebsiella pneumoniae [19]): 9 mm
zone of inhibition at 50 µg/mL (Escherichia coli [20]): 8 mm
zone of inhibition at 100 µg/mL (Staphylococcus aureus [21]): 12 mm
zone of inhibition at 50 µg/mL (Staphylococcus aureus [22]): 6 mm
zone of inhibition at 100 µg/mL (Bacillus cereus [23]): 12 mm
zone of inhibition at 50 µg/mL (Bacillus cereus [24]): 5 mm

Cc1c(-c2nnc(-c3ccccc3)o2)c(-c2ccc([N+](=O)[O-])cc2)nn1-c1ccccc1
MFC (Fusarium verticillioides [1]): 275 µg/mL (≈ 649 µM)
MIC (Fusarium verticillioides [1]): 45 µg/mL (≈ 106 µM)
MFC (Fusarium oxysporum [2]): 280 µg/mL (≈ 661 µM)
MIC (Fusarium oxysporum [2]): 40 µg/mL (≈ 94.5 µM)
MFC (Aspergillus niger [3]): 290 µg/mL (≈ 685 µM)
MIC (Aspergillus niger [3]): 40 µg/mL (≈ 94.5 µM)
MFC (Aspergillus flavus [4]): 290 µg/mL (≈ 685 µM)
MIC (Aspergillus flavus [4]): 50 µg/mL (≈ 118 µM)
MBC (Klebsiella pneumoniae [5]): 180 µg/mL (≈ 425 µM)
MIC (Klebsiella pneumoniae [5]): 25 µg/mL (≈ 59 µM)
MBC (Escherichia coli [6]): 190 µg/mL (≈ 449 µM)
MIC (Escherichia coli [6]): 25 µg/mL (≈ 59 µM)
MBC (Staphylococcus aureus [7]): 150 µg/mL (≈ 354 µM)
MIC (Staphylococcus aureus [7]): 20 µg/mL (≈ 47.2 µM)
MBC (Bacillus cereus [8]): 150 µg/mL (≈ 354 µM)
MIC (Bacillus cereus [8]): 20 µg/mL (≈ 47.2 µM)
zone of inhibition at 100 µg/mL (Fusarium verticillioides [9]): 14 mm
zone of inhibition at 50 µg/mL (Fusarium verticillioides [10]): 5 mm
zone of inhibition at 100 µg/mL (Fusarium oxysporum [11]): 10 mm
zone of inhibition at 50 µg/mL (Fusarium oxysporum [12]): 8 mm
zone of inhibition at 100 µg/mL (Aspergillus niger [13]): 12 mm
zone of inhibition at 50 µg/mL (Aspergillus niger [14]): 8 mm
zone of inhibition at 100 µg/mL (Aspergillus flavus [15]): 14 mm
zone of inhibition at 50 µg/mL (Aspergillus flavus [16]): 6 mm
zone of inhibition at 100 µg/mL (Klebsiella pneumoniae [17]): 12 mm
zone of inhibition at 100 µg/mL (Escherichia coli [18]): 18 mm
zone of inhibition at 50 µg/mL (Klebsiella pneumoniae [19]): 9 mm
zone of inhibition at 50 µg/mL (Escherichia coli [20]): 9 mm
zone of inhibition at 100 µg/mL (Staphylococcus aureus [21]): 18 mm
zone of inhibition at 50 µg/mL (Staphylococcus aureus [22]): 10 mm
zone of inhibition at 100 µg/mL (Bacillus cereus [23]): 20 mm
zone of inhibition at 50 µg/mL (Bacillus cereus [24]): 14 mm
